The source of these data is PubChem BioAssay.

Active and inactive are the calls of the source. Unless noted, no stated cut-off is given here; in the data, active means inhibition above about 30%; inactive means the rest.

The nature of test [1]: Her2 expression decrease, cell viability multiplex – SKBR3 breast tumor cells, AlphaScreen, ATP viability, primary screen (AID 461;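 active means Her2 level under about 52% in both replicate screens, with viability over 70% of control, limit read from the data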;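 on Her2 level: lower value means less Her2 protein in the cells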;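 on viability: percent of carrier control wells set as 100% viability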). To be noted: SKBR3 Her2 protein level, 18-24 h, measured here: SKBR3 viability, ATP luminescence, at 10 µM. (Alpha assays give light when donor and acceptor beads are brought close together.)
In test [2] the target is Receptor tyrosine-protein kinase erbB-2 (Homo sapiens) (UniProt P04626). Described as above. Conditions: 18-24 h, at 10 µM, stronger effect = lower value.
Receptor tyrosine-protein kinase erbB-2 (Homo sapiens), sequence (P04626 whole entry, looked up): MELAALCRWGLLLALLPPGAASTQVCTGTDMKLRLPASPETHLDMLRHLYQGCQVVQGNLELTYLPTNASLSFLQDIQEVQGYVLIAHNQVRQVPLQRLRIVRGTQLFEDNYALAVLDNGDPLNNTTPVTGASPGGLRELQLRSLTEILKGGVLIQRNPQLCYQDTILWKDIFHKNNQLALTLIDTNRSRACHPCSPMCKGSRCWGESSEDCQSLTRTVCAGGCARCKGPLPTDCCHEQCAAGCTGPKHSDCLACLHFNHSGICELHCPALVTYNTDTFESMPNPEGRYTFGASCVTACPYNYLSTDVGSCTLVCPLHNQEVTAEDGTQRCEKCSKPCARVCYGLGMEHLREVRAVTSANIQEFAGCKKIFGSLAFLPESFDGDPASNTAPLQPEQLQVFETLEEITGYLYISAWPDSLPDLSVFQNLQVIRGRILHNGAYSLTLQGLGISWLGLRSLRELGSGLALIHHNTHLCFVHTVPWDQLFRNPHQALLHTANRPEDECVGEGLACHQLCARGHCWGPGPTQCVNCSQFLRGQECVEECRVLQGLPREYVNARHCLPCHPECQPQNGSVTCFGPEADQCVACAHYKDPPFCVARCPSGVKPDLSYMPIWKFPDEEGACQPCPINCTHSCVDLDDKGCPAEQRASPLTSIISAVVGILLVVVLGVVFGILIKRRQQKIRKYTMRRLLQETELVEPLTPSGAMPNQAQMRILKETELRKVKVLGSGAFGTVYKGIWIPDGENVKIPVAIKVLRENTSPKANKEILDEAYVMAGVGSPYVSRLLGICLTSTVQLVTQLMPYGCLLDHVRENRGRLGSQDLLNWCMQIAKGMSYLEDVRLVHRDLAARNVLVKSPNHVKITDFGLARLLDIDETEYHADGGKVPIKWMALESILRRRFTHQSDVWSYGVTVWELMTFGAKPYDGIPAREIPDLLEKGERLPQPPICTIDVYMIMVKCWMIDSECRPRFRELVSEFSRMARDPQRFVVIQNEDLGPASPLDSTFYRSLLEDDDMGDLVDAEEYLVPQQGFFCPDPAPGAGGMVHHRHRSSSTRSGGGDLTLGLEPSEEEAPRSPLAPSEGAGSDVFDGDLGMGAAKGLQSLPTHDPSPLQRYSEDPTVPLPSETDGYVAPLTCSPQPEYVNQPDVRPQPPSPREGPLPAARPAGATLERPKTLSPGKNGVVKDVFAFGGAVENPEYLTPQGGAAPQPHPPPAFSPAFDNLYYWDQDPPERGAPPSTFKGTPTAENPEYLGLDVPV
A short description of test [3]: reduced viability of SK-BR-3 breast cancer cells – cell-based, 24 h, human, pilot screen (AID 572;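 active means viability at or below 10% of carrier control in both of two separate runs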;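 further: compound exposure lasted between 18 and 24 h rather than exactly 24 h; 100% = carrier-treated control wells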). Conditions: SK-BR-3 viability, CellTiter-Glo luminescence, at 10 µM, stronger effect = lower value. (In ATP-based viability assays light output follows the ATP content of the culture.)
The nature of test [4]: HUVEC growth inhibition – cell-based, human, primary screen (AID 575;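 active means viability at or below 30% in both replicate assays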;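 further: 100% = median of untreated cell wells with 0.1% DMSO on each plate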). Conditions: HUVEC proliferation, CellTiter-Glo luminescence, 72 h; at 10 µM; stronger effect = lower value. The method in brief: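 System – primary HUVEC, no more than 12 passages · Medium – Low-serum (2% FBS) EBM, supplemented · Times – 72 h exposure, 37 °C, 5% CO2, 30 min RT equilibration · Measured by – luminescent ATP assay · Read-out – % viability relative to median vehicle-well signal on each plate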

Test [5] in a line: H69AR cell proliferation blockers – human, duplicate replicates, primary screen (AID 580;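 active means viability at or under a set limit in both replicates, limit being median viability minus 3 SD, cut at about 48% in these data, passing the limit was not always enough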;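 further: 100% = mean luminescence of untreated wells and 0% = no signal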). To be noted: H69AR lung tumor cells viability, ATP luminescence, 72 h; at 10 µM; stronger effect = lower value.
The nature of test [6]: MRP1 drug-resistance reversers in H69AR cells – cell-based, doxorubicin co-treatment, pilot screen (AID 601;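 active means viability loss from added drug above about 55%, and viability with drug at most 40%, in both replicates, limit read from the data, passing the limit was not always enough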). Conditions: CellTiter-Glo, 72 h, at 10 µM; for differential viability (reversal): stronger effect = higher value.
Test [7] is described as follows: yeast transport mutant growth inhibition pilot in 384-well plates, post-Golgi transport modulator project (AID 636; in the data active means inhibition above about 31%). Conditions: absorbance 615 nm, about 18 h, stronger effect = higher value.
Test [8] is described as follows: growth suppression of yeast trafficking mutant, preliminary HTS, modulators of trafficking downstream of Golgi apparatus project, 1536-format plate, OD 615 nm (AID 637). Conditions: yeast transport mutant growth, absorbance 615 nm, 18 h; stronger effect = higher value.
The mark [9] stands for this setting: H69AR cells + 2 uM doxorubicin, measured here: viability with 2 uM doxorubicin, stronger effect = lower value.
Where [10] appears, read: H69AR cells, compound alone cytotoxicity.

For orientation: viability means a read-out of living cells in per cent, often relative to untreated cells. As usually defined, the inhibition is the relative decrease from the control value, in per cent. For the compound `CC(=O)C1=C(O)C(=O)N(Cc2cccnc2)C1c1ccccc1` (stereo not given), the viability in test [1] was 101%; in test [3], 101% (inactive); in test [4] it was 97.8% (inactive); in test [5], 105% (inactive); in test [6] (setting [9]), 95.3%; in test [6] (setting [10]), 105%. In test [2], the Her2 level was 114% (inactive). For the same compound, the differential viability (reversal) in test [6] (H69AR cells + 2 uM doxorubicin) is 10% (inactive). For the same compound, the inhibition is -6.13% (inactive) in test [7] and -1.77% (inactive) in test [8].
`Cc1onc(-c2ccccc2Cl)c1C(=O)Nc1cccc(-c2cn3cccnc3n2)c1`: the viability in test [1] is 104%; in test [3] it was 104% (inactive); in test [4], 71.4% (inactive); in test [5], 85.6% (inactive); in test [6] (setting [9]), 84.5%; in test [6] (setting [10]) it was 85.6%. Besides, the Her2 level in test [2] is 84% (inactive). Also, the differential viability (reversal) in test [6] (H69AR cells + 2 uM doxorubicin) was 1.15% (inactive). Moreover, the inhibition in test [7] was -5.39% (inactive); in test [8], -1.82% (inactive).
`Cn1c(C(=O)N2CCCC(C(=O)NCCCc3ccccc3)C2)cc2sccc21` (stereo not given): the viability in test [1] was 98%; in test [3], 98% (inactive); in test [4], 80.9% (inactive); in test [5], 82.3% (inactive); in test [6] (setting [9]), 98.7%; in test [6] (setting [10]), 82.3%. Moreover, in test [2], the Her2 level was 83.5% (inactive). For the same compound, the differential viability (reversal) in test [6] (H69AR cells + 2 uM doxorubicin) is -16.3% (inactive). Moreover, the inhibition in test [7] is -1.28% (inactive); in test [8], -1.17% (inactive).
Take `CCOCCn1cnc2sc(C(=O)Nc3nc(C)c(C(=O)OCC)s3)c(C)c2c1=O`: the viability was 110% in test [1]; 110% (inactive) in test [3]; 75.7% (inactive) in test [4]; 78% (inactive) in test [5]; 92.5% in test [6] (setting [9]); 78% in test [6] (setting [10]). Besides, the Her2 level in test [2] is 81% (inactive). Besides, the differential viability (reversal) in test [6] (H69AR cells + 2 uM doxorubicin) is -14.5% (inactive). Further, the inhibition was -1.18% (inactive) in test [7] and -2.42% (inactive) in test [8].
`c1ccc(-c2noc(C34CC5CC(CC(C5)C3)C4)n2)nc1`: the viability is 130% in test [1]; 130% (inactive) in test [3]; 94.8% (inactive) in test [4]; 83.4% (inactive) in test [5]; 66.2% in test [6] (setting [9]); 83.4% in test [6] (setting [10]). The Her2 level in test [2] was 106% (inactive). Also, the differential viability (reversal) in test [6] (H69AR cells + 2 uM doxorubicin) was 17.3% (inactive). In addition, the inhibition in test [7] was -4.87% (inactive); in test [8], 2.13% (inactive).
`COc1ccccc1N1CCN(C(=O)C(Cc2ccccc2)NC(=O)C2CCCCC2)CC1` (stereo not given): the viability in test [1] was 73.5%; in test [3] it was 73.5% (inactive); in test [4] it was 74.8% (inactive); in test [5] it was 90.6% (inactive); in test [6] (setting [9]), 86.7%; in test [6] (setting [10]), 90.6%. Moreover, the Her2 level in test [2] was 85.5% (inactive). Further, in test [6] (H69AR cells + 2 uM doxorubicin), the differential viability (reversal) was 3.88% (inactive). For the same compound, the values for the inhibition in test [7] and in test [8] were -5.84% (inactive) and -2.62% (inactive), respectively.
For `O=C(NC1CCCCC1)c1cc2nc(-c3ccco3)cc(C(F)(F)F)n2n1`, the viability in test [1] was 81.5%; in test [3], 81.5% (inactive); in test [4], 106% (inactive); in test [5], 80.2% (inactive); in test [6] (setting [9]), 83.2%; in test [6] (setting [10]) it was 80.2%. The Her2 level in test [2] is 93% (inactive). Moreover, the differential viability (reversal) in test [6] (H69AR cells + 2 uM doxorubicin) is -2.98% (inactive). In addition, the results for the inhibition in test [7] and in test [8] were -2.08% (inactive) and 2.79% (inactive), respectively.
`Cc1ccc(S(=O)(=O)NCC(=O)N(CC(=O)NC2CCCCC2)Cc2ccco2)cc1`: the viability in test [1] was 135%; in test [3], 135% (inactive); in test [4] it was 91% (inactive); in test [5], 93.9% (inactive); in test [6] (setting [9]), 91.3%; in test [6] (setting [10]), 93.9%. The Her2 level in test [2] is 100% (inactive). Besides, in test [6] (H69AR cells + 2 uM doxorubicin), the differential viability (reversal) is 2.62% (inactive). Besides, the inhibition is -5.87% (inactive) in test [7] and 4.76% (inactive) in test [8].
Regarding `O=C(NCc1ccccc1)C1CCCN1S(=O)(=O)c1cccc2cccnc12` (stereo not given), the viability is 94% in test [1]; 94% (inactive) in test [3]; 93% (inactive) in test [4]; 110% (inactive) in test [5]; 94.4% in test [6] (setting [9]); 110% in test [6] (setting [10]). In test [2], the Her2 level was 99.5% (inactive). The differential viability (reversal) in test [6] (H69AR cells + 2 uM doxorubicin) is 15.6% (inactive). For the same compound, the inhibition in test [7] is -0.53% (inactive); in test [8], -0.98% (inactive).
On to `O=C(O)c1cc(-c2ccccc2Cl)n[nH]1`, for which the viability in test [1] was 92%; in test [3], 92% (inactive); in test [4] it was 95.6% (inactive); in test [5], 81% (inactive); in test [6] (setting [9]) it was 79.2%; in test [6] (setting [10]), 81%. For the same compound, in test [2], the Her2 level was 93.5% (inactive). For the same compound, the differential viability (reversal) in test [6] (H69AR cells + 2 uM doxorubicin) is 1.79% (inactive). The inhibition is -2.34% (inactive) in test [7] and 2.38% (inactive) in test [8].
In the case of `COc1cc2[nH]c(=O)n(CCC(=O)N3CCc4ccccc4C3)c(=O)c2cc1OC`, the viability in test [1] is 102%; in test [3] it was 102% (inactive); in test [4], 116% (inactive); in test [5] it was 92.4% (inactive); in test [6] (setting [9]) it was 95%; in test [6] (setting [10]) it was 92.4%. In test [2], the Her2 level is 106% (inactive). The differential viability (reversal) in test [6] (H69AR cells + 2 uM doxorubicin) is -2.6% (inactive). Besides, the inhibition in test [7] is -4.73% (inactive); in test [8], -2.33% (inactive).
`O=C(NC1CCN(Cc2nnnn2CCc2ccccc2)CC1)c1ccccc1F`: the viability is 81.5% in test [1]; 81.5% (inactive) in test [3]; 85.4% (inactive) in test [4]; 86.5% (inactive) in test [5]; 98.3% in test [6] (setting [9]); 86.5% in test [6] (setting [10]). Also, the Her2 level in test [2] is 96% (inactive). For the same compound, the differential viability (reversal) in test [6] (H69AR cells + 2 uM doxorubicin) was -11.7% (inactive). Also, the inhibition was 0.13% (inactive) in test [7] and -0.5% (inactive) in test [8].
In the case of `CC(=O)Nc1sc2c(c1CN1CCN(c3ccccn3)CC1)CCCC2`, the viability in test [1] is 66%; in test [3], 66% (inactive); in test [4] it was 96% (inactive); in test [5] it was 95.4% (inactive); in test [6] (setting [9]) it was 83.3%; in test [6] (setting [10]), 95.4%. For the same compound, the Her2 level in test [2] is 85.5% (inactive). In addition, the differential viability (reversal) in test [6] (H69AR cells + 2 uM doxorubicin) is 12% (inactive). Besides, the inhibition in test [7] was -2.53% (inactive); in test [8], -10.5% (inactive).
Turning to `CCCCn1nnc(NC(=O)c2cc3ccccc3o2)n1`, the viability in test [1] was 107%; in test [3] it was 107% (inactive); in test [4], 119% (inactive); in test [5], 81.6% (inactive); in test [6] (setting [9]), 90.3%; in test [6] (setting [10]), 81.6%. Moreover, the Her2 level in test [2] is 88.5% (inactive). For the same compound, in test [6] (H69AR cells + 2 uM doxorubicin), the differential viability (reversal) was -8.71% (inactive). In addition, the inhibition in test [7] was 0.13% (inactive); in test [8], 8% (inactive).
On to `N#CC1=C(SCC(=O)c2cc3ccccc3oc2=O)NC(=O)C(C#N)C12CCCC2` (stereo not given), for which the viability in test [1] is 92%; in test [3] it was 92% (inactive); in test [4] it was 72.1% (inactive); in test [5] it was 86.5% (inactive); in test [6] (setting [9]), 80.1%; in test [6] (setting [10]), 86.5%. In addition, in test [2], the Her2 level is 76% (inactive). The differential viability (reversal) in test [6] (H69AR cells + 2 uM doxorubicin) is 6.35% (inactive). Besides, the results for the inhibition in test [7] and in test [8] were -3.2% (inactive) and 0.32% (inactive), respectively.
